Results taken from ChEMBL document CHEMBL1122024, “Quantitative structure-inhibitory activity relationships of phenols and fatty acids for Bacillus subtilis spore germination” (J Med Chem, 1982).

Experiments:
Bacillus subtilis [1] = type: functional
Bacillus subtilis [2] = assay: microbe, parasite or virus in culture; type: functional, organism-based; conditions: read-out: I50
physchem [3] = conditions: octanol/water
physchem [4] = conditions: octanol/water, pH 7.2
physchem [5] = assay: physchem
Bacillus subtilis [6] = assay: Inhibitory activity on germination of Bacillus subtilis PCI219 spores was determined at 2 x 10E-4 M; type: functional
In short: (§1)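 Unheated B. subtilis PCI219 spores (about 2.2×10^8 cells per mL) were incubated with the test compound in 0.1 mM L-alanine germinant and 0.05 M phosphate buffer, pH 7.2, at 37 °C. Germination was followed as the decrease in absorbance at 650 nm. The rate was taken as the slope of the steepest linear portion and compared with an inhibitor-free control.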

Bacillus subtilis [7] = assay: Inhibitory activity on germination of Bacillus subtilis PCI219 spores was determined; No inhibition at 5e-2M; type: functional, organism-based
In short: as §1

Bacillus subtilis [8] = test system: Bacillus subtilis
Bacillus subtilis [9] = assay: Inhibitory activity on germination of Bacillus subtilis PCI219 spores was determined; No inhibition at 5*10e-2 M; type: functional, organism-based
In short: as §1

Bacillus subtilis [10] = assay: Inhibitory activity on germination of Bacillus subtilis PCI219 spores was determined; No inhibition at 2.5e-3M; type: functional, organism-based
In short: as §1

[11] = Distribution coefficient (log D) was determined at pH 7.2
[12] = Dissociation constant was determined spectrophotometrically; Experiment 1; type: physicochemical

SMILES	Log 1/I50 (Bacillus subtilis [1])	IC50 (Bacillus subtilis [2])	logP (physchem [3])	logD (physchem [4])	pKa (physchem [5])	further results
Oc1ccc(-c2ccccc2)cc1	3.89 1/M	0.129 mM	3.2	3.2	9.5	
CC(C)(C)c1ccccc1O	4.46 1/M	0.0345 mM			11.3	
Oc1c(Cl)cc(Cl)cc1Cl		0.13 mM				
Cc1ccc(C(C)C)c(O)c1 [THYMOL]	3.31 1/M	0.494 mM			10.7	
Oc1c(Cl)cc(Cl)c(Cl)c1Cc1c(O)c(Cl)cc(Cl)c1Cl [HEXACHLOROPHENE]	3.7 1/M	0.198 mM	7.54	5.54	5	
Oc1c(Cl)c(Cl)c(Cl)c(Cl)c1Cl [PENTACHLOROPHENOL]	3.46 1/M	0.346 mM			5	
O=[N+]([O-])c1ccc(O)cc1 [P-NITROPHENOL]	2.17 1/M	6.83 mM		1.61	7.1	
CCCCCCCC/C=C\CCCCCCCC(=O)O [OLEIC ACID]						inhibition at 200 µM (Bacillus subtilis [6]): 30.2%
Nc1ccc(O)cc1 [4-AMINOPHENOL]					10.3	I50 (Bacillus subtilis [7]): No inhibition; Log 1/I50 (Bacillus subtilis [8]): No inhibition
Cc1ccc(O)cc1 [p-CRESOL]	2.44 1/M	3.64 mM		1.94		
CCCCCCCCCCCCCCCCCC(=O)O [STEARIC ACID]						inhibition at 200 µM (Bacillus subtilis [6]): 14.2%
CCCCCCCCCCCCCCCC(=O)O [PALMITIC ACID]						inhibition at 200 µM (Bacillus subtilis [6]): 17.3%
O=C(O)c1ccccc1O [SALICYLIC ACID]			2.24			I50 (Bacillus subtilis [9]): No inhibition
COc1ccccc1O [GUAIACOL]	2.2 1/M	6.31 mM	1.33	1.33	9.9	
O=[N+]([O-])c1ccccc1O [NITROPHENOLATE]	2.5 1/M	3.15 mM	1.77	1.47	7.2	
CCc1ccccc1O	3.31 1/M	0.493 mM	2.47	2.47	10.2	
CC(C)(C)c1ccc(O)cc1		0.302 mM				
CC(C)c1ccc(O)cc1	3.17 1/M	0.674 mM	2.86	2.86	10.1	
CC(C)Cc1ccc(O)cc1	3.52 1/M	0.302 mM	3.4	3.4	10.2	
CCCCCCC(=O)O [HEPTANOATE]	0.82 1/M	151 mM	2.42	0.12	4.9	
O=Cc1ccccc1O	2.42 1/M	3.78 mM			8.3	
Oc1c(Cl)cc(Cl)c(Cl)c1Cl	3.57 1/M	0.269 mM	4.1	2.59	5.7	
CCCCCCCCCCC(=O)O [UNDECANOATE]	2.35 1/M	4.47 mM	4.42	2.12	4.9	
Oc1ccccc1-c1ccccc1 [2-PHENYLPHENOL]	3.55 1/M	0.28 mM	3.09	3.09	9.9	
CC(C)Cc1ccccc1O	3.62 1/M	0.242 mM	3.27	3.27	10.5	
Oc1ccc(Cl)cc1 [PARACHLOROPHENOL]	3.1 1/M	0.797 mM			9.4	
Oc1ccc(Br)cc1		0.717 mM				

SMILES	Log 1/I50 (Bacillus subtilis [1])	IC50 (Bacillus subtilis [2])	logP (physchem [3])	logD (physchem [4])	pKa (physchem [5])	further results
NC(Cc1ccc(O)cc1)C(=O)O (stereo not given)						I50 (Bacillus subtilis [10]): No inhibition
CCCCCCCC(=O)O [OCTANOIC ACID]	1.27 1/M	53.5 mM	2.92	0.62		
CCc1ccc(O)cc1	2.8 1/M	1.6 mM	2.26	2.26	10	
CCCCCCCCCCCCCC(=O)O [MYRISTIC ACID]						inhibition at 200 µM (Bacillus subtilis [6]): 21%
Cc1cc(C)c(O)c(C)c1	2.85 1/M	1.4 mM	2.86	2.86	10.9	
Oc1cc(Cl)c(Cl)cc1Cl [TRICLOFENOL]	3.89 1/M	0.128 mM	3.72	3.31		
O=[N+]([O-])c1cccc(O)c1 [3-NITRO-PHENOL]	3.05 1/M	0.901 mM			8.4	logD [11]: 1.97
COC(=O)c1ccccc1O [METHYL SALICYLATE]	3 1/M	1.03 mM	2.46	2.46	10.2	
CC/C=C\C/C=C\C/C=C\CCCCCCCC(=O)O [LINOLENIC ACID]						inhibition at 200 µM (Bacillus subtilis [6]): 32%
COC(=O)c1ccc(O)cc1 [METHYLPARABEN]	2.7 1/M	2.01 mM				
Nc1cccc(O)c1 [3-AMINOPHENOL]	1.35 1/M	44.7 mM	0.16	0.16	9.9	
CCCCC/C=C\C/C=C\CCCCCCCC(=O)O [LINOLEIC ACID]						inhibition at 200 µM (Bacillus subtilis [6]): 34.6%
Cc1ccccc1O [ORTHOCRESOL]	2.89 1/M	1.3 mM	1.98	1.98	10.3	
Oc1cccc(O)c1 [RESORCINOL]	2.42 1/M	3.83 mM	0.78	0.78	9.4	
Oc1ccc(Cl)cc1Cl [2,4-DICHLOROPHENOL]	3.62 1/M	0.242 mM	3.14	3.06		
O=Cc1ccc(O)cc1 [4-HYDROXYBENZALDEHYDE]	1.7 1/M	20 mM	1.37	1.22	7.6	
Cc1cccc(O)c1 [METACRESOL]	2.7 1/M	2.01 mM	1.97	1.97	10.1	
Oc1ccccc1 [PHENOL]		1.5 mM				
Oc1ccccc1Cl [2-CHLOROPHENOL]	3.25 1/M	0.562 mM		2.13	8.5	
Nc1ccccc1O [QUESTIOMYCIN B]	1.52 1/M	29.9 mM	0.57	0.57	9.7	
CCCCCCCCC(=O)O [NONANOATE]	2.05 1/M	8.9 mM	3.42	1.12	4.9	
Cc1cc(O)cc(O)c1 [ORCINOL]	1.77 1/M	16.8 mM			9.3	
CC(C)c1ccccc1O	3.57 1/M	0.268 mM	2.88	2.88	10.4	
O=C(O)c1ccc(O)cc1 [PARABEN]			1.57			pKa [12]: 9.4; I50 (Bacillus subtilis [9]): Not Active
CCCCCCCCCC(=O)O [DECANOIC ACID]	2.22 1/M	6.03 mM	3.92	1.62		
CCCCCCCCCCCC(=O)O [DODECANOATE]	2.7 1/M	1.98 mM	4.92	2.62	4.9	
CCCCCCCCCCCCC(=O)O [TRIDECANOATE]	3.12 1/M	0.75 mM	5.42	3.12	4.9	
